# In the library only some 1.4% were active in any assay of this set; here they are far more common.
# CAL PDZ FP-1: inhibitors of human CAL PDZ peptide binding; Q9HD26; purified CAL PDZ, TMR-peptide fluorescence polarization, 1 h; inhibition, % at 20 µM; 0.02% of 330,000 active;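 active = highest replicate inhibition of at least 40%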;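 also: plate controls were DMSO neutral control wells for no effect and unlabeled competitor peptide control wells for full effect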
#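 System: purified tagged CAL PDZ domain construct (CerCALP). Schedule: 1 h incubation at room temperature before polarization reading. Medium: 25 mM sodium phosphate pH 7.4, 150 mM NaCl, TCEP, IgG, Thesit. Read-out: percent inhibition from loss of millipolarization. Measured by: FP readout, S and P plane fluorescence. Probe or stimulus: fluorescent TMR peptide probe.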
# TbMetRS inhib: Trypanosoma brucei MetRS inhibition | inhibition, % at 11.9 µM | 0.4% of 360,000 active | purified T. brucei MetRS, ATP depletion, Kinase-Glo luminescence | AID 624268;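 active = inhibition above a per-plate cutoff of the control wells' mean inhibition plus 3 SD, cut at about 5.5% in these data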;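 also: 0% = DMSO wells median and 100% = median of wells with control inhibitor compound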
#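 Material – parasite MetRS enzyme · Medium – HEPES-MgCl2-KCl buffer plus DTT, spermine, BSA, pyrophosphatase · Reagent – ATP, methionine and E. coli bulk tRNA substrates · Times – 15 min enzyme-compound preincubation, 2 h reaction, 10 min detection, 25 °C · Measured by – luminescence of leftover ATP · Evaluation – percent inhibition relative to median high and low control wells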
# CAL PDZ FP-2: blocks peptide binding to the human CAL PDZ domain. Q9HD26. purified CAL PDZ, TMR-peptide fluorescence polarization, 1 h. inhibition, % at 24.9 µM. 0.92% of 300,000 active;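 active = mean inhibition of at least 30% with at least half of replicates also reaching 30%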;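 also: 0% = DMSO neutral control and 100% = excess unlabeled competitor peptide PRC23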
# DYRK1A inh: inhibitors of rat Dyrk1A kinase | ADP-Glo luminescence, NFATc1 peptide | inhibition, % at 12.5 µM | 0.43% of 310,000 active | AID 504441; in the data active = inhibition above about 50%;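 also: plate controls were vehicle with enzyme for no effect and no enzyme for full effect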
# CDK5 inh: inhibitors of human CDK5/p35 kinase; Q00535+Q15078; Recombinant CDK5/p35, ADP-Glo luminescence, 60 min; inhibition, % at 10 µM; 0.01% of 330,000 active;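 active = highest replicate inhibition of at least 50% and at least 75% of replicates reaching 50%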;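 also: plate controls were DMSO neutral control for no effect and GW8510 at 10 µM for full effect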
# Target sequence (Q00535 whole entry, looked up): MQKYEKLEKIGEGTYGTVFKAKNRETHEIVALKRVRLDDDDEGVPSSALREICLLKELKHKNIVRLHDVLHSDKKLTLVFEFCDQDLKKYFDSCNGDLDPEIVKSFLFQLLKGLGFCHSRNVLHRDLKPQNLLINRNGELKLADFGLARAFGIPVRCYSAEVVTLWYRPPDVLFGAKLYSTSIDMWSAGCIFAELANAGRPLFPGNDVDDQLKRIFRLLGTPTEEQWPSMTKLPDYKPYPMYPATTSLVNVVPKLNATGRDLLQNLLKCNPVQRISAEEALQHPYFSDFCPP
# Target sequence (Q15078 whole entry, looked up): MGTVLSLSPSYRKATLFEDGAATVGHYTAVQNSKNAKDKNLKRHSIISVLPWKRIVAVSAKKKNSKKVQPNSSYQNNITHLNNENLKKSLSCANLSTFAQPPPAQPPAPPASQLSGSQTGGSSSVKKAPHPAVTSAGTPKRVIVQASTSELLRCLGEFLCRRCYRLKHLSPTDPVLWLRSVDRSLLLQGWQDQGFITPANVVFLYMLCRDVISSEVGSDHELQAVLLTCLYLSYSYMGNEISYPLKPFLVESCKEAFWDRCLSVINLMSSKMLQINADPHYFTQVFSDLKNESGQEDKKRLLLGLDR
# PvdQ acylase: P. aeruginosa PvdQ acylase inhibition. purified PvdQ acylase, fluorescence plate reader. inhibition, % at 10 µM. 0.063% of 340,000 active. AID 488965; in the data active = inhibition above about 30%, passing the limit was not always enough;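 also: 0% = vehicle neutral wells and 100% = reference inhibitor wells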
# Active calls of the source: *; · = not tested or not shown.
SMILES,CAL PDZ FP-1,TbMetRS inhib,CAL PDZ FP-2,DYRK1A inh,CDK5 inh,PvdQ acylase
C#CCN(C(=O)c1ccc(OC2CCN(Cc3ccccn3)CC2)cc1)C1CCCCC1,1.0,-0.3,55.4*,-2.5,1.0,-12.7
N#Cc1ccc(C2CC(OCCF)=CC(=O)O2)cc1 (stereo unspecified),·,-0.4,·,·,·,·
CC(C)Cn1nc(NC(=O)C(C)(C)C)c2cc3ccccc3nc21,-2.1,-0.4,·,23.9,-2.4,10.1
COc1ccccc1N1CCN(C2CCCN(C(=O)c3cscn3)C2)CC1 (stereo unspecified),-1.9,-0.1,-11.6,·,·,-1.9
CSc1ccccc1OCc1cc(C(=O)N(C)Cc2nonc2C)no1,-0.4,0.0,36.4*,3.5,-1.5,-5.5
CCC(=O)N1CCC(C)(C(=O)NCc2ccc(F)cc2)C1 (stereo unspecified),·,-0.2,·,·,·,·
Cn1nnnc1SCC(=O)Nc1nn(-c2ccccc2)nc1C(N)=O,-0.2,0.0,55.4*,·,1.0,-6.3
CC(C)(C)C(c1nc2ccccc2[nH]1)n1c(-c2ccsc2)nc2ccccc21 (stereo unspecified),·,-1.7,·,·,·,·
Cc1cc(C(=O)N2CCCC(N3CCN(c4ccccc4C)CC3)C2)n(C)n1 (stereo unspecified),-0.3,0.1,30.6*,-5.6,-0.9,-10.7
Cn1nc(C(=O)NC2CCCCC2)c2c1-c1ccccc1SC2,0.2,0.0,-0.5,2.9,0.0,-0.1
CCOC(=O)C1=CCC(c2ccccc2Cl)N(S(=O)(=O)c2ccc(C)cc2)C1 (stereo unspecified),·,-0.5,·,·,·,·
CCCNC(=O)C1(C)CCN(Cc2ccc(C)c3ccccc23)C1 (stereo unspecified),·,-0.3,·,·,·,·
CC(=O)N(CCc1ccccc1)c1ccc2c(c1)C1CC2CCN1C(=O)OCc1ccccc1 (stereo unspecified),·,0.1,·,·,·,·
CC(=O)C1=C(c2ccc(Br)cc2)C(=O)c2ccccc2C1=O,0.7,0.1,·,76.0*,0.6,2.3
CSc1nsc(SCC(=O)NCc2ccc(C)cc2)n1,·,0.1,71.1*,-4.5,1.2,-19.0
CC1(C)CC(Cc2ccc(C(F)(F)F)cn2)N(C(=O)OC(C)(C)C)C1 (stereo unspecified),·,-1.2,·,·,·,·
O=[N+]([O-])c1ccc(NN=Cc2ccc(O)cc2O)nc1,3.3,0.7,47.8*,5.4,-0.7,-8.1
CCN(CC)S(=O)(=O)c1ccc(O)c(C(=O)OCC(=O)N2CCCc3ccccc32)c1,·,-0.2,·,·,·,·
CCN(CC)c1nc(Nc2ccccc2)nc(Oc2ccc(=O)[nH]n2)n1,-2.8,1.2,·,7.0,-2.1,-1.7
CCCN1C(=O)N(C)C(N(O)C(=O)NC)C1(C)C (stereo unspecified),0.1,-1.1,38.6*,-4.2,-2.8,-12.9
COc1cc(OC)c(N(C)S(=O)(=O)c2cccc(C(=O)OCC(=O)N3CCOCC3)c2)cc1Cl,6.9,-0.2,32.4*,-2.6,-1.6,-15.0
CC(=O)NC1C(OCc2ccccc2)OC(CO)C(OC(C)=O)C1OC(C)=O (stereo unspecified),0.7,0.6,45.9*,-1.5,0.2,-12.2
CCc1nc2ccc(C(=O)NC3CCN(Cc4ccccc4)CC3)cn2c1N(C)Cc1cc2ccccc2s1,·,-0.1,·,·,·,·
CC(C)c1cc(Cn2c3ccccc3c(=O)n2C(C)Cn2cc(CCCC#N)nn2)on1 (stereo unspecified),·,-0.3,·,·,·,·
COc1ccc(-c2nn(-c3ccccc3)cc2/C=C/C(=O)N2CCOCC2)cc1OC,-1.2,0.3,52.6*,-1.4,-1.2,-8.8
SMILES,CAL PDZ FP-1,TbMetRS inhib,CAL PDZ FP-2,DYRK1A inh,CDK5 inh,PvdQ acylase
CCOc1ccccc1CN1CCC(n2nccc2NC(=O)C2CCCC2)CC1,112.1*,-0.3,5.3,4.4,-1.7,-4.7
O=C(O)Cn1c(-c2ccccc2)nc2ccccc21,·,-1.3,-4.4,-1.2,-0.1,10.7
Cc1ccccc1-n1nc2c(c1NC(=O)c1cc3ccccc3oc1=O)CS(=O)C2 (stereo unspecified),·,-0.4,97.5*,12.7,-0.3,-16.8
CCOC(=O)c1c(NC(=O)c2cccs2)sc(CC)c1-c1cccs1,-2.4,-0.7,30.7*,-6.1,-1.1,-11.2
Cc1cc(O)c(C=O)c2c1C(=O)Oc1c(CO)c(O)c3c(c1O2)C(O)OC3=O (stereo unspecified),2.2,0.1,-3.2,51.4*,7.2,12.1
O=C(CC1SC(=Nc2ccccc2)N(CCCO)C1=O)Nc1ccc(Cl)cc1 (stereo unspecified),-1.4,14.0*,-2.3,6.8,0.2,1.7
CC(C)c1ccc(C(=O)N2CCCC(c3cc(C(=O)Nc4ccc5c(c4)OCO5)no3)C2)cc1 (stereo unspecified),·,-0.2,·,·,·,·
COc1ccc(NC(=O)Nc2c[nH]c(=O)[nH]c2=O)cc1,-0.7,-1.2,58.5*,6.3,0.4,-13.3
O=[N+]([O-])c1cccnc1N/N=C/c1ccccc1O,-0.6,-2.5,76.3*,-0.5,-0.7,-6.7
O=C(CN1C(=O)c2ccccc2C1=O)N1CCN(c2ccccc2)CC1,-0.8,-0.9,39.7*,-0.6,0.0,-16.9
O=C(NCCC(=O)N1CCCC1)c1ccccc1Cl,-0.3,-0.2,38.8*,0.7,0.3,-5.6
O=C(COC(=O)c1cccc(-n2cnnn2)c1)c1ccc(F)cc1,-2.7,-0.4,-2.1,8.7,-0.4,-4.5
CC(C)NC(=O)CN1CCN(C(c2cc3ccccc3o2)c2nnnn2C(C)(C)C)CC1 (stereo unspecified),·,-0.8,·,·,·,·
O=C(NCCc1ccccc1)c1ncn[nH]1,-1.9,0.4,-3.0,-0.8,-3.0,-11.7
CC(C)(C)NC(=O)NC(=O)CN1CCCc2ccccc21,-0.8,-0.8,-0.4,·,0.3,-4.4
CCC(=O)Oc1ccc(NC(=O)c2ccc(S(=O)(=O)N3CCCC3)cc2)cc1,·,-0.5,·,·,·,·
CCNC(=O)COc1ccc2ccccc2c1,0.8,-0.1,0.0,6.6,-2.8,35.3*
CCc1nnc(NS(=O)(=O)c2ccc(N)cc2)s1,0.1,0.1,-0.9,-9.9,-0.1,-9.2
CCN(CC)CCOC(=O)c1ccc(NC(=O)CSc2nnc(-c3cccs3)n2CC)cc1,-1.1,-0.1,61.4*,-0.5,0.3,-12.1
CCCCN(CC)CCNC(=O)Cn1cnc2sc(C)c(S(=O)(=O)N3CCC(C)CC3)c2c1=O,-0.4,0.2,43.9*,1.3,1.4,-2.8
N=C1/C(=C/c2ccc(-c3cccc(C(=O)O)c3)o2)C(=O)N=C2SC(CC(=O)N3CCOCC3)=NN12,-2.1,-1.3,10.2,79.2*,-1.2,13.2
CCn1nnnc1SCC(=O)c1cc(OC)ccc1OC,0.2,0.1,40.8*,-3.3,1.9,-6.4

# Screening data from PubChem BioAssay.
